Key:
Rho^P23H/+ mice [1] = assay: Immunoblot of LC3 and SQSTM1/p62 in retinae after IVI; format: in vivo, mouse; conditions: 25 pmol IVI at PND 15, 48 h after treatment
How it was run: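 Rho^P23H/+ mice received a 25 pmol/eye intravitreal injection of test compound at PND 15, with PBS in the contralateral eye. Retinae were taken 48 h later, and 30 μg of lysate was immunoblotted for SQSTM1/p62 and LC3 with β-actin as loading control. Blotting used SDS-PAGE, nitrocellulose transfer, 1 h blocking in 5% BSA/PBS-0.05% Tween 20, primary antibody overnight at 4 °C, secondary 1 h at RT, and chemiluminescent detection.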

WT rhodopsin = assay: Rhodopsin immunoblot of NIH3T3; format: cell-based, mouse; conditions: 10 μM MTX plus 100 nM BafA1, 24 h
How it was run: (§1)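 Cells were seeded at 5 × 10⁵/well in 6-well plates for 17 h, then given fresh medium with test compound and inhibitor. Protein was measured by A280. Rhodopsin blots loaded 100 μg (P23H line) or 20 μg (WT line), run on 10% and 16% SDS-PAGE and transferred to nitrocellulose. Membranes were blocked 1 h in 5% BSA/PBS-0.05% Tween 20, probed with primary overnight at 4 °C and secondary 1 h at RT, with chemiluminescent detection.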

P23H rhodopsin [2] = target: T1, P23H rhodopsin (Mus musculus, UniProt P15409, P23H); assay: Non-radioactive pulse-chase assay in NIH3T3; format: cell-based; conditions: 10 μM
How it was run: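 Non-radioactive pulse-chase. Cells (3 × 10⁵/well, 24-well) were grown overnight, starved in Met-free DMEM for 1 h, then pulsed with 50 μM L-AHA for 4 h (50 μM Met as negative control). Chase was 24 h in DMEM with 2 mM Met ± 10 μM test compound. Lysates (200 μg) were clicked with 5 μM BTN-sDIBO for 1 h at 37 °C, immunoprecipitated with 1D4, eluted at pH 2.8, dot-blotted and probed with HRP-streptavidin. Values normalized to DMSO on the same membrane; N=3, unpaired two-tailed t-test.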

[3] = Estimated vitreous concentration after intravitreal injection, rabbit; conditions: 1.76 μmol, vitreous cavity about 1.5 mL, ref [70]
P23H rhodopsin [4] = target: T1, P23H rhodopsin; assay: Rhodopsin immunoblot of NIH3T3; format: cell-based; conditions: 10 μM MTX plus 100 nM BafA1, 24 h
How it was run: as §1

[5] = target: P23H rhodopsin fused with Renilla luciferase (Mus musculus, UniProt P15409, P23H); assay: Rluc reporter assay in Hek293; format: cell-based; conditions: HEK293, read-out: Rluc assay Hek293 (RHO^P23H-Rluc) Efficacy
[6] = system: rhodopsin mutants (T4R, P23H, P53R, C110Y, D190N, P267L); format: cell-based, mouse; conditions: U2OS cells
How it was run: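 U2OS stable lines expressed WT or mutant mouse rhodopsin fused to Venus. Cells were transfected with pcDNA3.1 Zeo constructs, kept 48 h in DMEM/10% FBS, then selected with 400 μg/mL Zeocin. Stable cells were treated with test compound at 10 μM and immunostained for rhodopsin.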

Rho^P23H/+ mice [7] = assay: Retinal immunohistochemistry; format: in vivo, mouse
How it was run: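 Rho^P23H/+ mice received intravitreal test compound (25 or 100 pmol) in one eye and PBS in the fellow eye. Dosing was either a single injection at PND 15, with eyes enucleated at PND 33, or four weekly injections from PND 15, with enucleation at PND 46. Retinae were processed for rhodopsin immunohistochemistry and ONL nuclear counts. Age-matched Rho^+/+ mice served as normal controls.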

[8] = system: chymotrypsin-like proteasome activity; assay: Proteasome activity assay; format: cell-based; conditions: NIH3T3(RHO^P23H/GFP) and NIH3T3(RHO^WT/GFP) cells, MTX 0.0195 to 10 μM, 24 h
How it was run: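 Cells were seeded at 2500/well in 384-well plates and after 3 h treated for 24 h with test compound at 0.0195–10 μM final. Controls were 0.1% DMSO (100%) and 5 μM MG-132 for 8 h (0%). Proteasome-Glo reagent with Suc-LLVY-Glo substrate was added, shaken 2 min and held 24 min at RT. Luminescence gave chymotrypsin-like activity, normalized to the controls.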

RHO transcripts = assay: qPCR of RHO transcripts in NIH3T3; format: cell-based, mouse; conditions: 10 μM, 24 h
How it was run: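 NIH3T3 cells stably expressing WT or P23H rhodopsin (GFP lines) were seeded in 24-well plates at 2.5×10⁵ cells/well and cultured overnight at 37 °C, 5% CO₂. They were then exposed to test compound in culture medium for 24 h. RNA was precipitated by centrifugation at 12,000×g for 10 min at 4 °C, washed with 75% ethanol, air-dried and dissolved in nuclease-free water before qPCR.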

P23H rhodopsin [9] = target: T1, P23H rhodopsin; assay: Rhodopsin dot blot of NIH3T3; format: cell-based; conditions: NIH3T3(RHO^P23H/GFP) cells, 10 μM, 24 h, vs DMSO control
How it was run: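 NIH3T3(RHO^P23H/GFP) cells were seeded at 2.5 × 10⁴/well in 96-well plates, attached 4 h, then given medium with 2× test compound to reach 10 μM final for 24 h. Cells were PBS-washed and lysed in RIPA with protease inhibitors plus 6 s sonication. Of each well's lysate, 90% was dotted on nitrocellulose, air-dried and probed with 0.1 μg/mL HRP-1D4. Densitometry was normalized to DMSO.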

Rho^P23H/+ mice [10] = assay: Electroretinogram; format: in vivo, mouse
How it was run: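 Rho^P23H/+ mice (homozygous knock-in crossed with C57BL/6J). Test compound given by intravitreal injection to one eye, PBS to the other. Dosing was a single 25 or 100 pmol at PND 15 with ERG at PND 32, or four weekly injections (PND 15, 22, 29, 36) with ERG at PND 44. Scotopic ERG used eight flashes. Photopic ERG used six flashes (0.01–30 cd·s/m²) after 5 min adaptation to 10 cd/m², on that background. Age-matched Rho^+/+ controls. Two-way ANOVA.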

P23H rhodopsin [11] = target: T1, P23H rhodopsin; assay: Image-based; format: cell-based
[12] = single IVI 25 pmol at PND 15, IHC at PND 33
[13] = single IVI 100 pmol at PND 15, ERG at PND 32

In the case of CN(Cc1cnc2nc(N)nc(N)c2n1)c1ccc(C(=O)N[C@@H](CCC(=O)O)C(=O)O)cc1 [CL-009, methotrexate], the “LC3-II level in retinae compared to PBS control” value (Rho^P23H/+ mice [1]) is reported as “increase”, the “SQSTM1/p62 level in retinae compared to PBS control” value (Rho^P23H/+ mice [1]) is reported as “decrease” and the “WT rhodopsin level under BafA1 and MTX co-treatment (immunoblot)” value (WT rhodopsin) is reported as “accumulation”. For the same molecule, the “BTN-AHA labeled P23H rhodopsin at 24 h of chase in comparison to DMSO control” value (P23H rhodopsin [2]) was “significantly reduced”, the “Final concentration in vitreous” value [3] was “about 1 mM” and the “MTX induced P23H rhodopsin clearance under co-treatment with BafA1 (immunoblot)” value (P23H rhodopsin [4]) was “abolished”. The Emax [5] was 53%, the “Rhodopsin immunofluorescence in cells expressing the P23H, C110Y, D190N and P267L mutants” value [6] was “dose-dependent reductions” and the “Retinal degeneration caused by MTX” value (Rho^P23H/+ mice [7]; 100 pmol IVI, Rho^P23H/+ mice) was “did not see obvious retinal degeneration”. For the same molecule, the “Nucleus number in the ONL vs PBS group, superior side” value (Rho^P23H/+ mice [7]; four IVIs of 25 pmol, IHC at PND 46) was “higher”, the “ONL nucleus number, either side of the retina” value (Rho^P23H/+ mice [7]; [12]) was “No change” and the “Total rhodopsin level and rhodopsin in the OS compared to PBS control, superior side” value (Rho^P23H/+ mice [7]; [12]) was “significant increase”. The Chymotrypsin-like proteasome activity [8] was “did not affect”, the “Rho mRNA level (qPCR)” value (RHO transcripts; NIH3T3(RHO^P23H/GFP) cells, vs DMSO control) was “No Change” and the “WT and P23H rhodopsin transcripts in comparison to DMSO control” value (RHO transcripts; both NIH3T3(RHO^P23H/GFP) and NIH3T3(RHO^WT/GFP) cells) was “did not affect”. The “Rho protein level (Dot blot)” value (P23H rhodopsin [9]) was “Down”, the “Multi-flash scotopic and photopic b-waves compared to PBS control group” value (Rho^P23H/+ mice [10]; four weekly IVIs starting at PND 15 (25 pmol per treatment), ERG at PND 44) was “significantly increased” and the “Photopic ERG responses vs PBS treated or non-treated eyes” value (Rho^P23H/+ mice [10]; single IVI 25 pmol at PND 15, ERG at PND 32) was “higher”. The “Multi-flash scotopic ERG a- and b-waves vs PBS or non-treated eyes” value (Rho^P23H/+ mice [10]; [13]) was “no effect”, the “Photopic ERG responses vs PBS treated or non-treated eyes” value (Rho^P23H/+ mice [10]; [13]) was “did not show any effects” and the “Ratio of scotopic and photopic b- to a-wave amplitudes” value (Rho^P23H/+ mice [10]; single IVI at PND 15, ERG at PND 32) was “not affected”. For the same molecule, the “Mean intensity of P23H rhodopsin immunostaining per cell” value (P23H rhodopsin [11]; MTX alone) was “reduced in an MTX dose-dependent manner” and the Emax (P23H rhodopsin [11]; NIH3T3, 24 h, read-out: Image-based assay NIH3T3 (RHO^P23H/GFP) Efficacy) was 36%.

From paper PMC7688577 (FASEB journal : official publication of the Federation of …, 2020)
